In ChEMBL document CHEMBL4052804, “Design and synthesis of piperazine acetate podophyllotoxin ester derivatives targeting tubulin depolymerization as new anticancer agents” (Bioorg Med Chem Lett, 2017):
Calls of active or inactive are those of the source. The calls are words filed in the database; no cut-off is given here.

Tests used:
[1] = test system: A549; assay: Cytotoxicity against human A549 cells after 24 hrs by MTT assay; format: functional, cell-based; settings: A549, 24 h
Outline: (§1)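 In vitro antiproliferative screen by MTT assay against human MCF-7 breast, HeLa cervical, A549 lung adenocarcinoma and HepG-2 hepatoma cells. Output is the IC50.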

[2] = test system: MCF7; assay: Cytotoxicity against human MCF7 cells after 24 hrs by MTT assay; format: functional, cell-based; settings: MCF7, 24 h; outline: as §1
[3] = test system: HepG2; assay: Cytotoxicity against human HepG2 cells after 24 hrs by MTT assay; format: functional, cell-based; settings: HepG2, 24 h; outline: as §1
[4] = test system: L02; assay: Cytotoxicity against human L02 cells after 24 hrs by MTT assay; format: cell-based; settings: L02, 24 h
Outline: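 Normal human liver L02 cells were tested at multiple concentrations in an MTT assay. Output is the median cytotoxic concentration (CC50).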

[5] = test system: HeLa; assay: Cytotoxicity against human HeLa cells after 24 hrs by MTT assay; format: functional, cell-based; outline: as §1
[6] = species: Homo sapiens; assay: Induction of tubulin depolymerization in human MCF7 cells at 1 uM after 12 hrs by DAPI staining based confocal microscopic analysis; format: cell-based

SMILES	IC50 [1] [µM]	IC50 [2] [µM]	IC50 [3] [µM]	IC50 [4] [µM]	IC50 [5] [µM]	Activity [6]
COc1cc([C@@H]2c3cc4c(cc3[C@@H](O[C@@H]3O[C@@H]5CO[C@@H](C)O[C@H]5[C@H](O)[C@H]3O)[C@H]3COC(=O)[C@H]23)OCO4)cc(OC)c1O [ETOPOSIDE]	6.21	2.08	5.52	7.75	1.58	–
COc1cc([C@@H]2c3cc4c(cc3[C@H](OC(=O)CN3CCN(c5cccc(Cl)c5Cl)CC3)[C@H]3COC(=O)[C@H]23)OCO4)cc(OC)c1OC	7.51	3.02	6.15	97.8	7.83	–
COc1cc([C@@H]2c3cc4c(cc3[C@H](OC(=O)CN3CCN(c5ccc(C)cc5C)CC3)[C@H]3COC(=O)[C@H]23)OCO4)cc(OC)c1OC	34.4	> 50	45.8	93.9	23.1	–
COc1ccc(N2CCN(CC(=O)O[C@H]3c4cc5c(cc4[C@@H](c4cc(OC)c(OC)c(OC)c4)[C@H]4C(=O)OC[C@@H]43)OCO5)CC2)cc1	16.4	13.5	25.9	87.9	31.6	–
COc1cc([C@@H]2c3cc4c(cc3[C@H](OC(=O)CN3CCN(c5ccc([N+](=O)[O-])cc5)CC3)[C@H]3COC(=O)[C@H]23)OCO4)cc(OC)c1OC	8.15	9.6	6.87	> 100	11	–
COc1cc([C@@H]2c3cc4c(cc3[C@H](OC(=O)CN3CCN(c5ccccc5Cl)CC3)[C@H]3COC(=O)[C@H]23)OCO4)cc(OC)c1OC	8.47	9.98	17.7	> 100	11.3	–
COc1cc([C@@H]2c3cc4c(cc3[C@H](OC(=O)CN3CCN(c5ccccc5F)CC3)[C@H]3COC(=O)[C@H]23)OCO4)cc(OC)c1OC	9.8	11.7	15.4	> 100	18	–
COc1cc([C@@H]2c3cc4c(cc3[C@H](OC(=O)CN3CCN(C(c5ccccc5)c5ccccc5)CC3)[C@H]3COC(=O)[C@H]23)OCO4)cc(OC)c1OC	12.3	16.5	16.4	65.8	23.2	–
COc1cccc(N2CCN(CC(=O)O[C@H]3c4cc5c(cc4[C@@H](c4cc(OC)c(OC)c(OC)c4)[C@H]4C(=O)OC[C@@H]43)OCO5)CC2)c1	23.2	12.2	36.7	> 100	36.7	–
COc1cc2c(c(OC)c1OC)-c1ccc(OC)c(=O)cc1[C@@H](NC(C)=O)CC2	–	–	–	–	–	Active
COc1cc([C@@H]2c3cc4c(cc3[C@H](OC(=O)CN3CCN(C(c5ccccc5)c5ccc(Cl)cc5)CC3)[C@H]3COC(=O)[C@H]23)OCO4)cc(OC)c1OC (some centres not stated)	14.2	7.75	10.9	> 100	12.2	–
COc1cc([C@@H]2c3cc4c(cc3[C@H](OC(=O)CN3CCN(c5cccc(Cl)c5)CC3)[C@H]3COC(=O)[C@H]23)OCO4)cc(OC)c1OC	9.26	9.87	13.5	99.3	8.3	–
COc1cc([C@@H]2c3cc4c(cc3[C@H](OC(=O)CN3CCN(C(c5ccc(F)cc5)c5ccc(F)cc5)CC3)[C@H]3COC(=O)[C@H]23)OCO4)cc(OC)c1OC	13.2	6.23	7.04	> 100	9.54	–
COc1cc([C@@H]2c3cc4c(cc3[C@H](OC(=O)CN3CCN(c5ccc(F)cc5)CC3)[C@H]3COC(=O)[C@H]23)OCO4)cc(OC)c1OC	11.9	8.49	12.6	> 100	17.3	–
CC(=O)O[C@H]1C(=O)[C@@]2(C)[C@H]([C@H](OC(=O)c3ccccc3)[C@]3(O)C[C@H](OC(=O)[C@H](O)[C@@H](NC(=O)c4ccccc4)c4ccccc4)C(C)=C1C3(C)C)[C@]1(OC(C)=O)CO[C@@H]1C[C@@H]2O	–	–	–	–	–	inactive
COc1cc([C@@H]2c3cc4c(cc3[C@H](OC(=O)CN3CCN(c5ccccc5)CC3)[C@H]3COC(=O)[C@H]23)OCO4)cc(OC)c1OC	15.2	22	16.6	75.8	33	–
COc1ccccc1N1CCN(CC(=O)O[C@H]2c3cc4c(cc3[C@@H](c3cc(OC)c(OC)c(OC)c3)[C@H]3C(=O)OC[C@@H]32)OCO4)CC1	28.6	48.2	34.2	90.7	> 50	–
COc1cc([C@@H]2c3cc4c(cc3[C@H](OC(=O)CN3CCN(c5cccc(C(F)(F)F)c5)CC3)[C@H]3COC(=O)[C@H]23)OCO4)cc(OC)c1OC	10.8	7.19	9.61	> 100	6.82	–
